Results collected from several papers.
Each line is one published result; the experiments were not run side by side.
Medium: plasma

SMILES	system	conditions	Cmax
Br.Cc1ccc(Sc2ccccc2N2CCNCC2)c(C)c1	human	oral, 10 mg, multiple doses, steady state, healthy volunteers	18 ng/mL
C/C(=C\c1csc(C)n1)[C@@H]1C[C@@H]2O[C@]2(C)CCC[C@H](C)[C@H](O)[C@@H](C)C(=O)C(C)(C)[C@@H](O)CC(=O)N1	human	intravenous, 20 mg/m², patients	249 ng/mL
CC(C)(Sc1ccncc1-c1ccc(C#N)c2ccccc12)C(=O)O	male human	oral, 40 mg, single dose, fasted, healthy volunteers	760 ng/mL
C[C@@H](Oc1ccc(S(C)(=O)=O)cc1C(=O)N1C[C@@H]2C[C@]2(c2cc(C(F)(F)F)on2)C1)C(F)(F)F	human	oral, 25 mg, fed, tablet	312 nM
O=C(O)C[C@H](O)C[C@H](O)/C=C/c1c(C2CC2)nc2ccccc2c1-c1ccc(F)cc1	human	oral, 2 mg, single dose, fasted, healthy volunteers, tablet	36.4 ng/mL
CCOc1ccc(Cc2cc([C@@H]3S[C@H](CO)[C@@H](O)[C@H](O)[C@H]3O)c(OC)cc2C)cc1	male human	oral, 5 mg, single dose, fasted, healthy volunteers	208 ng/mL
CCCCC1=NC2(CCCC2)C(=O)N1Cc1ccc(-c2ccccc2S(=O)(=O)Nc2noc(C)c2C)c(COCC)c1	human	oral, 200 mg, single dose, fed, healthy volunteers	6280 ng/mL
O=C(Nc1c(Cl)cncc1Cl)c1ccc(OC(F)F)c(OCC2CC2)c1	human	oral, 0.375 mg, multiple doses, once daily, steady state	11.4 ng/mL
NS(=O)(=O)NCCNc1nonc1C(=NO)Nc1ccc(F)c(Br)c1	human	oral, 600 mg, multiple doses, twice daily, steady state, patients	4820 nM
COc1cc(C(=O)NC2CCN(C)CC2)c(F)cc1Nc1ncc(C(F)(F)F)c(Oc2cccc3c2C(=O)N(C)C3)n1	human	oral, 10 mg, multiple doses, once daily, steady state, patients	59.2 nM
CC(C)(C(=O)N1CCOc2c(C#N)cncc2C1)C(F)F	human	oral, 10 mg, single dose, fasted, healthy volunteers	116 ng/mL
COc1cc2c(cc1OC)CN(CCc1ccc(NC(=O)c3cc(OC)c(OC)cc3NC(=O)c3cnc4ccccc4c3)cc1)CC2	human	intravenous, 1.5 mg/kg, patients	2300 nM
CS(=O)(=O)CCNCc1ccc(-c2ccc3ncnc(Nc4ccc(OCc5cccc(F)c5)c(Cl)c4)c3c2)o1	human	oral, 500 mg, multiple doses, twice daily, steady state, patients	2370 ng/mL
COCCOc1cnc2ccn([C@H](C)c3nnc4c(F)cc(-c5cnn(C)c5)cn34)c(=O)c2c1	human	oral, 150 mg, multiple doses, once daily, patients	2910 ng/mL
CCc1nc2c(C)cc(N3CCN(CC(=O)N4CC(O)C4)CC3)cn2c1N(C)c1nc(-c2ccc(F)cc2)c(C#N)s1	human	oral, 600 mg, single dose, fasted, healthy volunteers	5800 ng/mL
Nc1cc(C(F)(F)F)c(-c2cc(N3CCOCC3)nc(N3CCOCC3)n2)cn1	human	oral, 100 mg/day, patients	1080 ng/mL
Oc1cc(O)c2c(c1)O[C@@H](c1ccc(O)c(O)c1)[C@@H](O)C2	human	oral, 100 mg, single dose	3.6 ng/mL
CCn1c(=O)c(-c2cc(NC(=O)Nc3ccccc3)c(F)cc2Br)cc2cnc(NC)cc21	human	oral, 30 mg, single dose, patients	133 ng/mL

SMILES	system	conditions	Cmax
C[C@@]1(c2cc(NC(=O)c3ccc(C#N)cn3)ccc2F)C=CSC(N)=N1	human	oral, 150 mg, single dose	906 ng/mL
CNC(=O)c1cc(Oc2ccc(NC(=O)Nc3cc(C(C)(C)C)nn3-c3ccc4ncccc4c3)c(F)c2)ccn1	human	oral, 150 mg, multiple doses, twice daily	308 ng/mL
CCCOc1ccc([C@H]2CNC(=O)N2c2ccc3[nH]cnc3c2)cc1	human	oral, 200 mg, single dose, fed, healthy volunteers	565 ng/mL
CO[C@H]1CC[C@H](N2C(=O)CNc3ncc(-c4ccc(C(C)(C)O)nc4)nc32)CC1	human	oral, 60 mg, patients	319 ng/mL
COc1cc2c(Nc3ccc(Br)cc3F)ncnc2cc1OCC1CCN(C)CC1	human	oral, 65 mg/m², multiple doses, once daily, steady state, patients	868 ng/mL
COc1ccc([C@@H]2CN(C(=O)[C@@H](O)CO)C[C@@]2(C)[C@@H](C)O)cc1OC1CN(c2ccc(C)cn2)C1	human	oral, 0.1 mg, single dose, healthy volunteers	8.8 ng/mL
COC(=O)N[C@@H](C)CNc1nccc(-c2cn(C(C)C)nc2-c2cc(Cl)cc(NS(C)(=O)=O)c2F)n1	human	oral, 50 mg, single dose	482 ng/mL
Cn1c(=O)oc2ccc(-c3ccc(C[C@@H](C#N)NC(=O)[C@@H]4CNCCCO4)cc3)cc21	male human	oral, 50 mg, single dose, healthy volunteers	1040 nM
N#CN1C[C@H](n2nc(-c3ccc(Oc4ccc(Cl)cn4)cc3)c(C(N)=O)c2N)CCC12CC2	human	oral, 600 mg, fed	1020 ng/mL
CO[C@@H]1[C@H](OC(=O)N2CC(CCN3CCOCC3)C2)CC[C@]2(CO2)[C@H]1[C@@]1(C)O[C@@H]1CC=C(C)C	human	subcutaneous, 0.6 mg, single dose, healthy volunteers	2.28 ng/mL
Cn1cc(-c2ccc(S(=O)(=O)[C@@H]3C[C@@H](C(=O)NC4(C#N)CC4)N(C(=O)C4(C(F)(F)F)CC4)C3)c(C(F)(F)F)c2)cn1	human	oral, 10 mg, single dose, fasted, healthy volunteers	81.3 ng/mL
Cc1ccc(C(=O)N(CCCN)[C@@H](c2oc3cc(Cl)ccc3c(=O)c2Cc2ccccc2)C(C)C)cc1	human	intravenous, 2 mg/m², single dose, patients, infusion	233 ng/mL
CC(C)n1cc(C#N)c2cc(-n3cc(C(=O)O)cn3)ccc21	human	oral, 200 mg, single dose, fasted, healthy volunteers	8770 ng/mL
O=C(/C=C/c1cccc(S(=O)(=O)Nc2ccccc2)c1)NO	human	intravenous, 2000 mg/m², patients	112000 ng/mL
FC(F)(F)c1ccc(CNc2ccc(Cc3c[nH]c4ncc(Cl)cc34)cn2)cn1	human	oral, 600 mg, multiple doses, patients	3660 ng/mL
CNC(=O)c1ccccc1Sc1ccc2c(/C=C/c3ccccn3)n[nH]c2c1	human	oral, 5 mg, single dose, fasted	51 ng/mL
CC(C)(O)c1ccccc1-c1ccc2[nH]c(/C=C/c3ccc(C(F)(F)F)cc3)nc2c1	male human	oral, 5 mg, single dose, fasted, healthy volunteers	29.6 ng/mL
